From ChEMBL document CHEMBL2203116, “Synthesis and evaluation of novel carbon-11 labeled oxopurine analogues for positron emission tomography imaging of translocator protein (18 kDa) in peripheral organs” (J Med Chem, 2011) come the findings set out here.

One data set relates to Blood. As to the kind of experiment: Drug uptake in iv dosed Sprague-Dawley rat cardiac blood pool up to 30 mins by PET scanning. In kind it is ADME, organism-based. To be noted: in vivo, 0.5 h. The method, boiled down:
(§1)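 Comparator radioligand 15–20 MBq/200 μL (0.15–0.18 nmol) injected iv into isoflurane-anesthetized male Sprague-Dawley rats. ROI time–activity curves for lung, heart, kidney, liver and cardiac blood pool. Uptake as decay-corrected SUV normalized to injected activity and body weight. n = 4, mean ± SD.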

Data set [1] has as its system Heart. Briefly: Drug uptake in iv dosed Sprague-Dawley rat heart after 10 mins by PET scanning. The format is ADME, organism-based. To be noted: in vivo. The method, boiled down: as §1
Data set [2] deals with Lung. As to the kind of experiment: Drug uptake in iv dosed Sprague-Dawley rat lung after 1 min by PET scanning. In kind it is ADME, organism-based. To be noted: in vivo. The essentials: as §1
Data set [3] deals with Kidney. As to the kind of experiment: Drug uptake in iv dosed Sprague-Dawley rat kidney upto 30 mins by PET scanning. To be noted: in vivo, 0.5 h. The format is ADME, organism-based. The method, boiled down: as §1
Data set [4] deals with Lung. As to the kind of experiment: Drug uptake in iv dosed Sprague-Dawley rat lung after 27.5 mins by PET scanning. In kind it is ADME, organism-based. To be noted: in vivo. The method, boiled down: as §1
The subject of data set [5] is Heart. As to the kind of experiment: Drug uptake in iv dosed Sprague-Dawley rat heart upto 30 mins by PET scanning. The format is ADME, organism-based. To be noted: in vivo, 0.5 h. The method, boiled down: as §1
For data set [6], the system named is Kidney. As to the kind of experiment: Drug uptake in iv dosed Sprague-Dawley rat kidney after 10 mins by PET scanning. In kind it is ADME, organism-based. To be noted: in vivo. The essentials: as §1
The test system of the next data set is Liver. Briefly: Drug uptake in iv dosed Sprague-Dawley rat liver upto 30 mins by PET scanning. The format is ADME, organism-based. To be noted: in vivo, 0.5 h. The method, boiled down:
as §1

In the next data set the target is Translocator protein (Rattus norvegicus, UniProt P16257). As to the kind of experiment: Displacement of [11C]-PK-11195 from TPSO in Sprague-Dawley rat brain homogenate after 30 mins by gamma counting. In kind it is tissue-based.
Data set [7] can be described thus: Lipophilicity, log D of the compound in octanol-phosphate buffer at pH 7.4 by shake flask method. In kind it is physicochemical. The essentials: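 Radioligand (~200000 cpm) shaken with n-octanol (3.0 g) and 0.1 M sodium phosphate buffer pH 7.4 (3.0 g). Vortexed 3 min at room temperature, centrifuged 3500 rpm for 5 min. Phases weighed and counted; organic layer repartitioned until consistent. LogD = log of the cpm/g octanol to cpm/g buffer ratio. Triplicate.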

Chain of Translocator protein (P16257 whole entry, looked up): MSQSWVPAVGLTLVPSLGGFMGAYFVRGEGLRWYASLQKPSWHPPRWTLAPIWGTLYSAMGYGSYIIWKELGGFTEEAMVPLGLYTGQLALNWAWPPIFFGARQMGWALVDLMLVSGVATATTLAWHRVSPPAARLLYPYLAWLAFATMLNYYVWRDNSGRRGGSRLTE

For the compound `CC[C@@H](C)N([11CH3])C(=O)c1cc2ccccc2c(-c2ccccc2Cl)n1`, the Drug uptake result with Blood, with Heart [1], in the data set on Lung [2], in the data set on Kidney [3], in the data set with Lung [4] and in the data set on Heart [5] was “Active” each time. Further, the Drug uptake result in the data set with Kidney [6] and in the data set on Liver was “Active” in each case.
Regarding `CCN(Cc1ccccc1)C(=O)Cn1c(=O)n([11CH3])c2cnc(-c3ccccc3)nc21`, the Drug uptake entry in the data set with Blood, in the data set with Kidney [3], in the data set on Heart [5] and in the data set on Liver was “Active” throughout. Also, the SUV was 4.2 with Heart [1], 7.6 with Lung [2], 2.3 in the data set with Lung [4] and 2.8 in the data set with Kidney [6].
As to `CCN(Cc1ccncc1)C(=O)Cn1c(=O)n(C)c2cnc(-c3ccccc3)nc21`, at Translocator protein, the Ki turned out to be 5.1 nM. The logD in [7] turned out to be 2.03.
In the same order, the values of `CCN(Cc1cccnc1)C(=O)Cn1c(=O)n(C)c2cnc(-c3ccccc3)nc21` are 13.2 nM and 2.17.
